Experimental data reported in ChEMBL document CHEMBL1148715, “Liver-targeted prodrugs of 2'-C-methyladenosine for therapy of hepatitis C virus infection” (J Med Chem, 2007).
Converted amounts (≈) assume the structure as drawn.

Experiments:
[1] = test system: Liver; test: Drug level in Sprague-Dawley rat liver at 50 mg/kg, po after 3 hrs; assay type: ADME, organism-based; parameters: dose 50 mg/kg, route oral; conditions: in vivo
Outline: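 Sprague–Dawley rats dosed by oral gavage in PEG-400. Liver (~1 g) taken at 3 h, snap-frozen, then homogenized in 3 volumes ice-cold 70% methanol with 20 mM EDTA/EGTA. Clarified supernatant dried and reconstituted. NTP measured by ion-pair LC-MS/MS ([…]/78.8) against a 0.01–30 μM 2'-C-methyl-ATP calibration curve; reported as nmol/g liver.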

[2] = test system: Hepatocyte; test: Activation of prodrug to corresponding nucleoside triphosphate in Sprague-Dawley rat hepatocytes at 25 uM after 2 hrs; assay type: cell-based
Outline: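 Freshly isolated hepatocytes from fed Sprague–Dawley rats (250–300 g), >85% trypan blue viable, 20 mg/mL wet weight. Incubated 2 h at 37 °C in Krebs–bicarbonate buffer with 20 mM glucose and 1 mg/mL BSA; compound added from DMSO stock. Extract reconstituted in water; 2'-C-methyl-ATP measured by LC-MS/MS against an authentic triphosphate standard.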

[3] = Oral bioavailability in Sprague-Dawley rat; assay type: ADME, organism-based; conditions: in vivo
Outline: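 Rats given the prodrug iv (10 mg/kg) and orally (50 mg/kg, PEG-400; fasted, food returned a few hours after dosing). Liver NTP followed over time by LC-MS/MS. Bioavailability taken as the ratio of liver NTP AUC, oral versus iv.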

[4] = Chemical stability at pH 7.0; assay type: physicochemical; conditions: buffer
Outline: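 Half-life measured in pH 7 buffer at 25 °C.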

[5] = Aqueous solubility of the compound; assay type: physicochemical
[6] = Solubility in citrate buffer at pH 5.1; assay type: physicochemical

| Compound | Activity [1] [nmol/g] | Activity [2] [nmol/g] | other results |
| --- | --- | --- | --- |
| CCCCCOC(=O)Nc1ncnc2c1ncn2[C@@H]1O[C@H](COP2(=O)OCCC(c3cccc(Cl)c3)O2)[C@@H](O)[C@@]1(C)O (some centres not stated) | 1.6 | 73 | – |
| C[C@@]1(O)[C@H](O)[C@@H](COP2(=O)OCC[C@@H](c3cccc(Cl)c3)O2)O[C@H]1n1cnc2c(N)ncnc21 (some centres not stated) | 2.9 | 389 | – |
| C[C@@]1(O)[C@H](O)[C@@H](COP2(=O)OCCC(c3cncc(Br)c3)O2)O[C@H]1n1cnc2c(N)ncnc21 (some centres not stated) | – | 194 | – |
| C[C@@]1(O)[C@H](O)[C@@H](COP2(=O)OCCC(c3cccc(F)c3)O2)O[C@H]1n1cnc2c(N)ncnc21 (some centres not stated) | 4.1 | 328 | – |
| C[C@@]1(O)[C@H](O)[C@@H](COP2(=O)OCCC(c3ccc(Cl)c(F)c3)O2)O[C@H]1n1cnc2c(N)ncnc21 (some centres not stated) | – | 328 | – |
| Cc1cncc(C2CCOP(=O)(OC[C@H]3O[C@@H](n4cnc5c(N)ncnc54)[C@](C)(O)[C@@H]3O)O2)c1 (some centres not stated) | – | 73 | – |
| C[C@@]12OC(=O)O[C@@H]1[C@@H](COP1(=O)OCC[C@@H](c3cccc(Cl)c3)O1)O[C@H]2n1cnc2c(N)ncnc21 (some centres not stated) | 29.2 | 296 | – |
| C[C@@]1(O)[C@H](O)[C@@H](COP2(=O)OCCC(c3cccc(C#N)c3)O2)O[C@H]1n1cnc2c(N)ncnc21 (some centres not stated) | – | 137 | – |
| C[C@@]1(O)[C@H](O)[C@@H](COP2(=O)OCCC(c3ccc(C#N)cc3)O2)O[C@H]1n1cnc2c(N)ncnc21 (some centres not stated) | – | 41 | – |
| C[C@@]12OC(=O)O[C@@H]1[C@@H](COP1(=O)OCCC(c3cccc(F)c3)O1)O[C@H]2n1cnc2c(N)ncnc21 (some centres not stated) | 22.9 | 313 | – |
| C[C@@]1(O)[C@H](O)[C@@H](COP2(=O)OCCC(c3ccc(Cl)c(Cl)c3)O2)O[C@H]1n1cnc2c(N)ncnc21 (some centres not stated) | 2 | 396 | – |
| C[C@@]1(O)[C@H](O)[C@@H](COP2(=O)OCCC(c3cc(Cl)cc(Cl)c3)O2)O[C@H]1n1cnc2c(N)ncnc21 (some centres not stated) | 2.4 | 585 | – |
| C[C@@]12OC(=O)O[C@@H]1[C@@H](COP1(=O)OCCC(c3cc(F)cc(F)c3)O1)O[C@H]2n1cnc2c(N)ncnc21 (some centres not stated) | 11.2 | 113 | – |
| C[C@@]1(O)[C@H](O)[C@@H](COP2(=O)OCCC(c3cccc(F)c3F)O2)O[C@H]1n1cnc2c(N)ncnc21 (some centres not stated) | 8.2 | 323 | – |
| C[C@@]1(O)[C@H](O)[C@@H](COP2(=O)OCCC(c3cccnc3)O2)O[C@H]1n1cnc2c(N)ncnc21 (some centres not stated) | – | 73 | – |
| COc1cc(C2CCOP(=O)(OC[C@H]3O[C@@H](n4cnc5c(N)ncnc54)[C@](C)(O)[C@@H]3O)O2)ccn1 (some centres not stated) | – | 93 | – |
| C[C@@]12OC(=O)O[C@@H]1[C@@H](COP1(=O)OCCC(c3ccc(Cl)c(Cl)c3)O1)O[C@H]2n1cnc2c(N)ncnc21 (some centres not stated) | 11.8 | 97 | – |
| C[C@@]12OC(=O)O[C@@H]1[C@@H](COP1(=O)OCCC(c3cc(Cl)cc(Cl)c3)O1)O[C@H]2n1cnc2c(N)ncnc21 (some centres not stated) | 5 | 49 | – |
| CC(C)[C@H](N)C(=O)O[C@@H]1[C@@H](COP2(=O)OCCC(c3cccc(Cl)c3)O2)O[C@@H](n2cnc3c(N)ncnc32)[C@]1(C)O (some centres not stated) | 3.1 | 117 | – |
| C[C@@]12OC(=O)O[C@@H]1[C@@H](COP1(=O)OCC[C@@H](c3ccncc3)O1)O[C@H]2n1cnc2c(N)ncnc21 (some centres not stated) | 28.3 | 185 | bioavailability [3]: 39%; half-life [4]: 780 min; solubility [5]: 450 µg/mL (≈ 892 µM); solubility [6]: 450 µg/mL (≈ 892 µM) |
| C[C@@]1(O)[C@H](O)[C@@H](COP2(=O)OCCC(c3cc(F)ccc3F)O2)O[C@H]1n1cnc2c(N)ncnc21 (some centres not stated) | – | 139 | – |
| C[C@@]1(O)[C@H](O)[C@@H](COP2(=O)OCCC(c3ccccc3Br)O2)O[C@H]1n1cnc2c(N)ncnc21 (some centres not stated) | – | 122 | – |
| C[C@@]1(O)[C@H](O)[C@@H](COP2(=O)OCCC(c3cc(F)cc(F)c3)O2)O[C@H]1n1cnc2c(N)ncnc21 (some centres not stated) | 4.1 | 250 | – |
| C[C@@]1(O)[C@H](O)[C@@H](COP2(=O)OCCC(c3ccccn3)O2)O[C@H]1n1cnc2c(N)ncnc21 (some centres not stated) | – | 93 | – |
| C[C@@]1(O)[C@H](O)[C@@H](COP2(=O)OCCC(c3cc(F)ccc3Br)O2)O[C@H]1n1cnc2c(N)ncnc21 (some centres not stated) | – | 72 | – |
| C[C@@]1(O)[C@H](O)[C@@H](COP2(=O)OCCC(c3cccc(Br)c3)O2)O[C@H]1n1cnc2c(N)ncnc21 (some centres not stated) | – | 99 | – |
| C[C@@]1(O)[C@H](O)[C@@H](CO)O[C@H]1n1cnc2c(N)ncnc21 | – | 209 | – |
| C[C@@]1(O)[C@H](O)[C@@H](COP2(=O)OCC[C@@H](c3ccncc3)O2)O[C@H]1n1cnc2c(N)ncnc21 (single isomer, unassigned) | 3.6 | 47 | – |
